Compounds with a hit are over-represented: about 2.1% of the library has one in this group of screens.
HTR2A ag: mouse HTR2A agonism via beta-arrestin recruitment | P35363 | CHO-K1 mHTR2A beta-arrestin complementation, luminescence; percent of 30 µM serotonin response | activation, % at 7.6 µM | 0.66% of 360,000 active | AID 624169;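 active means activation above a run cutoff, the mean activation of all tested compounds plus 3 SD, cut at about 14% in these data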
Target sequence (P35363 whole entry, looked up): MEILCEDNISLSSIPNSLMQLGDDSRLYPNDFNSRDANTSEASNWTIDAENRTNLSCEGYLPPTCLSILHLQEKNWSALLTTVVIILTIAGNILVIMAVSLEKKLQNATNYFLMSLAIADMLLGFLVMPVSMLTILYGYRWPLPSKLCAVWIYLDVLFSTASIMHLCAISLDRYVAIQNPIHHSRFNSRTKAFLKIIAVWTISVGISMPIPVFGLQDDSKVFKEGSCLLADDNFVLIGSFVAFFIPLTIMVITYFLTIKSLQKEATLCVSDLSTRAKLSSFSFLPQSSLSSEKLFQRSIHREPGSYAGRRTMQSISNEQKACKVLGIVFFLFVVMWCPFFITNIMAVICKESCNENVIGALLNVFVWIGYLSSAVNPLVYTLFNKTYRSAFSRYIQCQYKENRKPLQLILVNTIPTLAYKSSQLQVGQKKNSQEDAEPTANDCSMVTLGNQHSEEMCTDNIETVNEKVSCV
CXCR6 block: CXCR6 (human) receptor inhibition; O00574; AID 602244; 0.36% of 360,000 active; inhibition, % at 20 µM; CHO-K1 PathHunter CXCR6 beta-arrestin, luminescence; in the data active means inhibition above about 34%, passing the limit was not always enough;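 further: antagonist mode with CXCL16 agonist at 10 nM final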
APJ antag: antagonists of human APJ apelin receptor. P35414. CHO-K1 APJ beta-arrestin complementation, luminescence. inhibition, % at 20 µM. 0.32% of 330,000 active. AID 2521;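 active means inhibition above about 40% at 20 µM, limit read from the data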;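 further: cells challenged with 10 nM apelin-13 agonist together with compound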
APJ ag: activates the human apelin receptor APJ; 0.11% of 330,000 active; AID 2520; CHO-K1 APJ PathHunter beta-arrestin, luminescence; 0% DMSO wells, 100% apelin; activation, % at 20 µM;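 active means activation more than six SD over the plate average, tested at 20 µM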
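Material: engineered CHO-K1 APJ arrestin reporter cells; amount: 1000 CHO-K1 reporter cells seeded per well; incubation: compound stimulation 90 min at 25 °C, detection 60 min; signal: luminescent beta-gal fragment complementation, chemiluminescent substrate; read-out basis: APJ agonist activity; controls: DMSO-only wells as negative, 10 nM Apelin-13 as positive control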
EBI2 block: antagonists of human EBI2 receptor; P32249; EBI2 beta-arrestin recruitment, luminescence, 7a,25-OHC stimulated; inhibition, % at 5 µM; 0.81% of 360,000 active; AID 651636; in the data active means inhibition above about 38%;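 further: enzyme fragment complementation signal reports receptor beta-arrestin coupling in cells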
CCR6 antag: CCR6 (human) receptor antagonism. 0.49% of 340,000 active. CHO-K1 CCR6 PathHunter beta-arrestin, luminescence, CCL20-stimulated. inhibition, % at 20 µM;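 active means compounds whose inhibition of the agonist-driven luminescence signal at 20 µM reaches about 50%, limit read from the data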;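 further: cells stimulated with CCL20 at 14 nM final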
EBI2 antag conf: EBI2 (human) antagonism, single concentration confirmation; 29% of 2,400 active; shares compounds with EBI2 block; EBI2 beta-arrestin luminescence, 7a,25-OHC antagonism; inhibition, % at 5 µM;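 active means inhibition of at least 50%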
EBI2 ag: counter-screen for EBI2 antagonists: EBI2 agonist activity; shares compounds with EBI2 block; EBI2-expressing cells, agonist mode, luminescence, 60 min; 0% vehicle, 100% 7α,25-dihydroxycholesterol control; activation, % at 5 µM; 2,400 tested, under 10 active; AID 652000;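 active means activation of at least 50%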
bGal cs: counter-screen for EBI2 antagonists: E. coli beta-galactosidase inhibition | shares compounds with EBI2 block | purified beta-galactosidase, luminescent Galacton Star, 15 min | inhibition, % at 5 µM | 1% of 2,400 active | AID 652176;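 active means replicate-average signal at least 3 plate SD below neutral wells, shown as high inhibition, flagging enzyme-inhibiting false positives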;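 further: higher means stronger loss of beta-gal luminescence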
Large screens that a line does not name were inactive (follow-up assays come after a bar, where shown).

CC(NC(=O)/C=C/c1ccc(Br)cc1)c1ccccc1 (configuration not stated)	EBI2 block 44.4 | EBI2 antag conf inactive | EBI2 ag inactive | bGal cs inactive
CCOC(=O)c1cnc(Nc2nc3ccccc3o2)nc1CSc1ncccn1	none (no result: HTR2A ag, CXCR6 block, EBI2 block)
S=c1[nH]nc2nnc3ccccc3n12	none
Cc1cc(C2=CC(=O)C[C@H](c3ccc(F)cc3)C2)ccc1F	EBI2 block 49 (no result: APJ antag, APJ ag, CCR6 antag) | EBI2 antag conf inactive | EBI2 ag inactive | bGal cs inactive
CNS(=O)(=O)c1cccc(C(=O)OCC(=O)/C=C2/N(C)c3ccccc3C2(C)C)c1	none
C=CCCC(=O)Nc1nc(C)c(-c2csc(Nc3cc(Cl)ccc3OC)n2)s1	none
Cc1ccc2c(c1)cc(C(=O)N1CCN(c3ccccn3)CC1)n2C	EBI2 block 47 | EBI2 antag conf inactive | EBI2 ag inactive | bGal cs inactive
Nc1ccc2nc(-c3cccnc3)[nH]c2c1	none
Oc1ccc(Cl)cc1C1=NNC(c2cccs2)C1 (configuration not stated)	none
Cn1c(=O)c2c(nc(N/N=C/c3ccc(OC(=O)c4ccco4)cc3)n2Cc2ccccc2Cl)n(C)c1=O	EBI2 block 54 | EBI2 antag conf inactive | EBI2 ag inactive | bGal cs inactive
CCOC(=O)c1ccc(S(=O)(=O)N2CCN(C(=O)c3cc(=O)c4ccccc4o3)CC2)cc1	EBI2 block 60 | EBI2 antag conf inactive | EBI2 ag inactive | bGal cs inactive
CSc1ncnc2c1ncn2CCCNCc1ccccc1	none (no result: APJ antag, APJ ag, CCR6 antag)
CC(=O)c1cccc(NC(=O)c2csc(-n3nc(C)cc3C(F)(F)F)n2)c1	none
Cc1ccc(Sc2cc(NCCCO)c([N+](=O)[O-])c3nonc23)cc1	EBI2 block 53 | EBI2 antag conf inactive | EBI2 ag inactive | bGal cs inactive
COc1ccc2nc(C)cc(SCC(=O)NNC(=O)COc3ccccc3)c2c1	EBI2 block 48 | EBI2 antag conf inactive | EBI2 ag inactive | bGal cs inactive
Cc1ccc(OCC(=O)N2CCN(C(=O)c3cccs3)CC2)cc1	EBI2 block 60 | EBI2 antag conf inactive | EBI2 ag inactive | bGal cs inactive
Cc1cc(Cl)ccc1OCCCC(=O)N1CCN(S(=O)(=O)c2ccccc2)CC1	EBI2 block 63 | EBI2 antag conf inactive | EBI2 ag inactive | bGal cs inactive
O=C(COC(=O)c1cccc(F)c1)Nc1cccc(S(=O)(=O)N2CCOCC2)c1	none (no result: APJ antag, APJ ag, CCR6 antag)
Cc1cccc(C)c1NC(=O)C(=O)NCCOc1ccc(Cl)cc1	EBI2 block 51 | EBI2 antag conf inactive | EBI2 ag inactive | bGal cs inactive
Clc1cccc(Nc2nc(-c3ccncc3)cs2)c1	EBI2 block 52 | EBI2 antag conf inactive | EBI2 ag inactive | bGal cs inactive
Cc1ccc(CNC(=O)C2CCN(S(=O)(=O)c3cccs3)CC2)cc1	EBI2 block 60 | EBI2 antag conf 51 | EBI2 ag inactive | bGal cs inactive
Cc1cc(C(=O)OCC(=O)c2cccc([N+](=O)[O-])c2)c2cccc(C)c2n1	none
O=C(COc1ccc2ccccc2c1)N1CCN(c2ccccc2O)CC1	EBI2 block 71.3 | EBI2 antag conf 61.6 | EBI2 ag inactive | bGal cs inactive
O=C(c1ccco1)N1CCc2[nH]nc(-c3ccc(Cl)cc3)c2C1	EBI2 block 41 | EBI2 antag conf inactive | EBI2 ag inactive | bGal cs inactive
NS(=O)(=O)c1ccc(CNC(=S)Nc2ccc(F)c(Cl)c2)cc1	none
Cc1cc(S(=O)(=O)N2CCN(CC(=O)NCCc3cccs3)CC2)ccc1Br	none
COc1ccc(-n2cc(-c3ccc(Br)cc3)[nH]c2=S)cc1	EBI2 block 79 | EBI2 antag conf 52 | EBI2 ag inactive | bGal cs inactive
Cc1ccc(CN2CC(C(=O)Nc3ccc(S(=O)(=O)N4CCCCC4)cc3)CC2=O)cc1 (configuration not stated)	EBI2 block 50.0 | EBI2 antag conf inactive | EBI2 ag inactive | bGal cs inactive
O=C(NCCOc1ccc(Cl)cc1)C(=O)NCC1CCCO1 (configuration not stated)	none
Cc1cc(C(C)(C)C)oc1C(=O)N1CCN(C(=O)c2oc(C(C)(C)C)cc2C)CC1	EBI2 block 48.0 (no result: APJ antag, APJ ag) | EBI2 antag conf inactive | EBI2 ag inactive | bGal cs inactive
COc1ccc(C(c2nnnn2C2CCCC2)N2CCC(C)CC2)c(OC)c1 (configuration not stated)	none
COc1ccc2cc(C(c3nnnn3C3CCCCC3)N3CCCCCC3)c3nnnn3c2c1 (configuration not stated)	EBI2 block 54 | EBI2 antag conf inactive | EBI2 ag inactive | bGal cs inactive
O=C(c1ccc2ccccc2c1)N1CCN(c2ccccn2)CC1	EBI2 block 56 | EBI2 antag conf inactive | EBI2 ag inactive | bGal cs inactive
O=C(NCc1cccs1)Nc1cccc(Cl)c1	none
Cc1cc(SCC(=O)N/N=C/c2cccnc2)nc2c(C)cccc12	EBI2 block 65 | EBI2 antag conf inactive | EBI2 ag inactive | bGal cs inactive
COC(=O)[C@H](Cc1ccccc1)NC(=O)Cn1cnc2c(OCc3ccccc3)ncnc21	none
Cc1cc(C)c2cc(C(=O)N3CCC(N4CCCCC4)CC3)[nH]c2c1	EBI2 block 46 | EBI2 antag conf inactive | EBI2 ag inactive | bGal cs inactive
CCOC(=O)CC(=O)Nc1nnc(C(C)C)s1	none
O=C(CSc1ccc(Br)cc1)N1CCN(C(=O)c2ccco2)CC1	EBI2 block 83 | EBI2 antag conf 69 | EBI2 ag inactive | bGal cs inactive
Cc1ccc(C(=O)COC(=O)CNC(=O)c2ccc(N3C(=O)c4ccccc4C3=O)cc2)cc1C	none
CCOC(=O)c1c(NC(C)=O)sc2c(OC(C)=O)cccc12	none
Cc1ccc2ccc(C(Nc3ccccc3)c3ccccc3)c(O)c2n1 (configuration not stated)	none (no result: CXCR6 block, APJ antag, APJ ag, CCR6 antag)
CCc1ccc(NC(=S)Nc2cccc(OC)c2)cc1	EBI2 block 49.8 | EBI2 antag conf inactive | EBI2 ag inactive | bGal cs inactive
COc1ccc(/C=C/C(=O)NCC(=O)N/N=C/c2ccc(OC)cc2)cc1	EBI2 block 62 | EBI2 antag conf inactive | EBI2 ag inactive | bGal cs inactive
N#Cc1cc(-c2ccccc2)nnc1Oc1ccccc1	none

Screening data deposited in PubChem by several laboratories.
